Assay results taken from ChEMBL document CHEMBL1137077, “Design, synthesis, anti-HIV activities, and metabolic stabilities of alkenyldiarylmethane (ADAM) non-nucleoside reverse transcriptase inhibitors” (J Med Chem, 2004).
pEC50: −log10 of the molar value.

Key:
[1] = Half-life in rat plasma; format: ADME
[2] = tested on: Human immunodeficiency virus 1; experiment: Effective concentration required to inhibit cytopathicity of HIV-1(IIIB) in MT-4 cells; format: functional, organism-based; conditions: Human immunodeficiency virus 1, MT4
Outline: (§1)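 MT-4 cells resuspended at 6 × 10⁵ cells/mL and infected with HIV-1 IIIB or HIV-2 ROD at 100–300 CCID₅₀, with compound added at infection. Serial 5-fold dilutions were run in triplicate. After 5 days, viability was read by MTT reduction at 540 and 690 nm using the median OD of three wells. EC₅₀ is the concentration giving 50% protection from viral cytopathic effect.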

[3] = tested on: Human immunodeficiency virus 2; experiment: Effective concentration required to inhibit cytopathicity of HIV-2(ROD) in MT-4 cells.; format: functional, organism-based; conditions: mt4; outline: as §1
MT4 [4] = experiment: Evaluated for cytotoxicity in mock-infected MT-4 cells; format: functional; conditions: Homo sapiens
Outline: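 Exponentially growing MT-4 cells were resuspended at 6 × 10⁵ cells/mL in mock-infected wells alongside infected wells, with serial 5-fold compound dilutions run in triplicate. MTT viability was read after 5 days at 540 and 690 nm using the median OD of three wells. CC₅₀ is the concentration reducing OD₅₄₀ of mock-infected controls by 50%.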

MT4 [5] = experiment: Effective concentration required to inhibit cytopathicity of HIV-1(IIIB) in MT-4 cells; Not active; format: functional, cell-based, Homo sapiens; outline: as §1
MT4 [6] = experiment: Effective concentration required to inhibit cytopathicity of HIV-2(ROD) in MT-4 cells; format: functional, cell-based; conditions: Homo sapiens; outline: as §1
MT4 [7] = experiment: Evaluated for the ability to inhibit cytopathicity of HIV-1(IIIB) in MT-4 cells; format: functional, cell-based; conditions: Homo sapiens; outline: as §1

Structure (SMILES)	half-life [1]	pEC50 [2]	EC50 [3]	CC50 (MT4 [4])	EC50 (MT4 [5])	pEC50 (MT4 [6])	pEC50 (MT4 [7])
COC(=O)c1cc(C(=CCCCC(=O)OC(C)C)c2cc(C)c(OC)c(C(=O)OC)c2)cc(C)c1OC	1.7 min	5.46	Not Active	59.5 µM	–	–	–
C#CCCCC=C(c1cc(Br)c(OC)c(C(=O)OC)c1)c1cc(Br)c(OC)c(C(=O)OC)c1	18.9 min	6.15	Not Active	57.8 µM	–	–	–
C#CCCCC=C(c1cc(Cl)c(OC)c(C(=O)OC)c1)c1cc(Cl)c(OC)c(C(=O)OC)c1	20.6 min	5.96	Not Active	143 µM	–	–	–
COC(=O)CCCC=C(c1ccc(OC)c(OC)c1)c1ccc(OC)c(OC)c1	0.9 min	–	Not Active	7.4 µM	Not Active	–	–
COCCCCC=C(c1cc(Cl)c(OC)c(COC)c1)c1cc(Cl)c(OC)c(COC)c1	–	–	Not Active	34 µM	Not Active	–	–
COC(=O)CCCC=C(c1cc(C)c(OC)c(C(=O)OC)c1)c1cc(C)c(OC)c(C(=O)OC)c1	42.9 min	6.00	Not Active	6.1 µM	–	–	–
CCCCCC=C(c1cc(Cl)c(OC)c(C(=S)OC)c1)c1cc(Cl)c(OC)c(C(=S)OC)c1	–	–	Not Active	181 µM	Not Active	–	–
C=CCCCC=C(c1cc(Br)c(OC)c(C(=O)OC)c1)c1cc(Br)c(OC)c(C(=O)OC)c1	58.5 min	5.52	Not Active	62.3 µM	–	–	–
COC(=O)CCCC=C(c1cc(C#N)c(OC)c(C(=O)OC)c1)c1cc(C#N)c(OC)c(C(=O)OC)c1	12.4 min	6.10	Not Active	> 247 µM	–	–	–
COC(=O)c1cc(C(=CCCCc2ccccc2)c2cc(Br)c(OC)c(C(=O)OC)c2)cc(Br)c1OC	55 min	5.59	–	> 198 µM	–	4.53	–
CCCCCC=C(c1cc(Cl)c(OC)c(C(C)=O)c1)c1cc(Cl)c(OC)c(C(C)=O)c1	–	–	Not Active	47.1 µM	Not Active	–	–
C=CCCCC=C(c1cc(Cl)c(OC)c(C(=O)OC)c1)c1cc(Cl)c(OC)c(C(=O)OC)c1	39.3 min	5.43	–	> 253 µM	–	4.58	–
CCCOc1c(C)cc(C(=CCCCC(=O)OC)c2cc(C)c(OCCC)c(C(=O)OC)c2)cc1C(=O)OC	–	–	Not Active	> 231 µM	Not Active	–	–
CCCOC(=O)CCCC=C(c1cc(Cl)c(OC)c(C(=O)OC)c1)c1cc(Cl)c(OC)c(C(=O)OC)c1	7.4 min	5.51	Not Active	159 µM	–	–	–
COC(=O)c1cc(C(=CCCCC(=O)OC(C)C)c2cc(Br)c(OC)c(C(=O)OC)c2)cc(Br)c1OC	5.7 min	5.57	Not Active	35.3 µM	–	–	–
CCOC(=O)c1cc(C(=CCCCC(=O)OC)c2cc(C)c(OCC)c(C(=O)OCC)c2)cc(C)c1OCC	37.7 min	4.85	Not Active	> 231 µM	–	–	–

Structure (SMILES)	half-life [1]	pEC50 [2]	EC50 [3]	CC50 (MT4 [4])	EC50 (MT4 [5])	pEC50 (MT4 [6])	pEC50 (MT4 [7])
COC(=O)c1cc(C(=CCCCc2ccccc2)c2cc(Cl)c(OC)c(C(=O)OC)c2)cc(Cl)c1OC	76.6 min	4.88	–	> 230 µM	–	3.95	–
COC(=O)CCCC(CCCC(=O)OC)=C(c1cc(Br)c(OC)c(C(=O)OC)c1)c1cc(Br)c(OC)c(C(=O)OC)c1	–	–	Not Active	78.1 µM	Not Active	–	–
COC(=O)CCCC=C(c1cc(Br)c(OC)c(C(=O)OC)c1)c1cc(Br)c(OC)c(C(=O)OC)c1	6.2 min	6.52	Not Active	91 µM	–	–	–
COC(=O)CCCC=C(c1cc(Cl)c(OC)c(C(=O)OC)c1)c1cc(Cl)c(OC)c(C(=O)OC)c1	5.8 min	6.22	–	160 µM	–	4.60	–
CCCOC(=O)c1cc(C(=CCCCC(=O)OC)c2cc(C)c(OCCC)c(C(=O)OCCC)c2)cc(C)c1OCCC	–	–	Not Active	> 209 µM	Not Active	–	–
COC(=O)CCC/C=C(\c1ccc(OC)c(OC)c1)c1cc(Cl)c(OC)c(C(=O)OC)c1	–	–	Not Active	8.7 µM	Not Active	–	–
COC(=O)CCCC=C(c1cc(Cl)c(OC)c(C(=O)SC)c1)c1cc(Cl)c(OC)c(C(=O)SC)c1	55.3 min	5.74	Not Active	> 224 µM	–	–	–
COC(=O)CCC/C=C(/c1ccc(OC)c(OC)c1)c1cc(C)c(OC)c(C(=O)OC)c1	19.2 min	–	Not Active	0.25 µM	Not Active	–	–
COC(=O)CCCC=C(c1ccc(OC)cc1OC)c1ccc(OC)cc1OC	2.6 min	–	Not Active	5.9 µM	Not Active	–	–
COC(=O)CCC/C=C(\c1cc(C)c(OC)c(C(=O)OC)c1)c1cc(Cl)c(OC)c(C(=O)OC)c1	9 min	6.10	Not Active	19.1 µM	–	–	–
CCOc1c(C)cc(C(=CCCCC(=O)OC)c2cc(C)c(OCC)c(C(=O)OC)c2)cc1C(=O)OC	9 min	5.43	Not Active	73 µM	–	–	–
COC(=S)CCCC=C(c1cc(Cl)c(OC)c(C(=S)OC)c1)c1cc(Cl)c(OC)c(C(=S)OC)c1	–	4.45	Not Active	> 218 µM	–	–	–
COCCCCC=C(c1cc(Br)c(OC)c(C(=O)OC)c1)c1cc(Br)c(OC)c(C(=O)OC)c1	35.1 min	–	Not Active	28.6 µM	–	–	5.55
COc1c(Cl)cc(C(=CCCCCO)c2cc(Cl)c(OC)c(CO)c2)cc1CO	–	–	Not Active	30.7 µM	Not Active	–	–
CCCOC(=O)CCCC=C(c1cc(C)c(OC)c(C(=O)OC)c1)c1cc(C)c(OC)c(C(=O)OC)c1	5.2 min	5.46	Not Active	93.4 µM	–	–	–
CCCOC(=O)CCCC=C(c1cc(Br)c(OC)c(C(=O)OC)c1)c1cc(Br)c(OC)c(C(=O)OC)c1	3.4 min	5.66	Not Active	114 µM	–	–	–
